# An excerpt weighted towards active compounds, which were near 3.4% of everything screened.
# HTR2A ag = agonists of mouse serotonin 5-HT2A receptor (HTR2A); CHO-K1 mHTR2A beta-arrestin complementation, luminescence; percent of 30 µM serotonin response; actives 0.66% (n = 360,000); activation, % at 7.6 µM; P35363;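 active = activation above a run cutoff, the mean activation of all tested compounds plus 3 SD, cut at about 14% in these data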;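 note: 0% = plate median of compound wells and 100% = 30 µM serotonin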
# Target sequence (P35363 whole entry, looked up): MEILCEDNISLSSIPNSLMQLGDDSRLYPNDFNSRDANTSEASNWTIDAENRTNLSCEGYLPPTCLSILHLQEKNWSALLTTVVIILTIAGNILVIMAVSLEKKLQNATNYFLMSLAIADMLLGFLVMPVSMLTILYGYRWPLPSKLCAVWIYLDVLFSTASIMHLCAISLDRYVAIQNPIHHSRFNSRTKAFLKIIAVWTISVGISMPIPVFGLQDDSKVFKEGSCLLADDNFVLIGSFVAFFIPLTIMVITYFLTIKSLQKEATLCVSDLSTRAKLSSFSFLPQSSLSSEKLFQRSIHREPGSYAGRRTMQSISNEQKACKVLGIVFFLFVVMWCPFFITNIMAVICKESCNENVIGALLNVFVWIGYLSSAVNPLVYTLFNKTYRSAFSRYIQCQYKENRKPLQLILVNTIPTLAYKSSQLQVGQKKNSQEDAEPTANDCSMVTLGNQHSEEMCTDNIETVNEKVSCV
# beta cell repl = induces beta-cell replication in MIN6 cells; proliferation, % at 10 µM; MIN6 cells proliferation, ATPlite luminescence, 48 h; cells starved in 0.2% serum; 100% = growth in 10% serum; actives 0.29% (n = 330,000);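 active = compounds whose signal lies at least 3.5 SD above the mean of all wells on their plate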;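 note: 0% = DMSO-treated cells in low-serum medium and 100% = 10% serum control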
# TMEM16A act = activates or potentiates the mouse TMEM16A chloride channel; Q8BHY3; HEK293 TMEM16A/YFP-H148Q/I152L, iodide quench fluorescence; hits give low values; B-score at 10 µM; actives 0.3% (n = 340,000); AID 623877;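 active = fluorescence-ratio B-score plate-corrected deviation score at least 3 library SD below zero, with starting fluorescence score within 5 deviations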;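 note: channel opened by trigger with iodide after compound preincubation; score built on the fluorescence ratio of max minus min over baseline; more negative score means more quench and so TMEM16A activation or potentiation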
# MC4R antag cAMP = blocks human MC4R cAMP signaling; MC4R-expressing cells, MTII-stimulated cAMP, LANCE TR-FRET; inhibition, % at 6.5 µM; actives 0.48% (n = 360,000); AID 540295;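 active = inhibition above its plate's cutoff, the mean of tested wells on that plate plus 3 SD, cut at about 29% in these data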;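 note: 0% = Melanotan II alone and 100% = Melanotan II plus saturating MCL0020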
#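 System: U2OS-MC4R stable cell line; Technique: Eu-cAMP/anti-cAMP TR-FRET, emission 671 nm; Repeats: single well per compound; Also added: Melanotan II; Dosing: one concentration, 6.5 µM nominal; Schedule: 30-min compound, 1-h challenge, 1-h detection, room temperature.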
# MC4R ag barr = human MC4R agonism via beta-arrestin; P32245; AID 540308; actives 0.98% (n = 360,000); activation, % at 8.9 µM; U2OS MC4R beta-arrestin complementation, luminescence; percent of melanotan II response, DMSO zero;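 active = activation above a per-plate cutoff, the mean activation of sample wells on that plate plus 3 SD, cut at about 8% in these data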
# TMEM16A inh = mouse TMEM16A channel inhibition, primary screen | Q8BHY3 | normalized B-score (activity score, 25-100; higher = stronger inhibition) at 10 µM | AID 588511 | actives 1.2% (n = 310,000) | HEK293 TMEM16A/YFP iodide influx fluorescence, ionomycin;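 active = ratio plate-corrected score three or more library SD toward inhibition, starting fluorescence score within five deviations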;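 note: score derived from kinetic fluorescence span divided by baseline fluorescence per well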
# U2OS cAMP counter = U2OS forskolin cAMP inhibition counter-screen; shares compounds with MC4R antag cAMP; actives 26% (n = 1,600); parental U2OS, LANCE TR-FRET; inhibition, % at 6.5 µM; AID 602193;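 active = mean inhibition over triplicates above the low-control well mean plus 3 SD, set per campaign, cut at about 13% in these data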;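 note: signal is single emission at 671 nm which falls as cellular cAMP rises; 0% = forskolin-stimulated wells and 100% = buffer without forskolin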
# MC4R antag conf = human MC4R cAMP antagonism confirmation; shares compounds with MC4R antag cAMP; MC4R-expressing cells, MTII-stimulated cAMP, TR-FRET; inhibition, % at 6.5 µM; actives 27% (n = 1,600); in the data active = inhibition above about 29%;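 note: 0% = agonist stimulated wells alone and 100% = agonist stimulated wells plus saturating reference antagonist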
# * = called active by the depositor; i = inactive; / = no result given.
SMILES,HTR2A ag,beta cell repl,TMEM16A act,MC4R antag cAMP,MC4R ag barr,TMEM16A inh,U2OS cAMP counter,MC4R antag conf
Cc1ccc(NC(=O)c2cc(N3C(=O)C=CC3=O)ccc2N2CCOCC2)cc1,2.0,/,i,68.9*,-2.0,/,8.5,50.5*
COc1ccc(Br)cc1/C=C/C(=O)NC(=S)Nc1ccc(Cl)c(C(=O)O)c1,-0.7,-1.2,i,29.6*,-3.3,i,1.2,-0.2
O=C(Cn1ncc(Cl)c(Cl)c1=O)NCC1CCCCC1,-0.9,/,i,57.9*,0.4,i,32.9*,56.2*
COc1ccc(OC)c(NC(=O)COC(=O)CC2CCCCC2)c1,-0.9,4.8,i,8.1,5.9,/,/,/
CCOc1cccc(C2/C(=C(/O)c3ccc4c(c3)CC(C)O4)C(=O)C(=O)N2CCN2CCOCC2)c1 (centres undefined),4.7,1.4,i,38.1*,-1.0,i,0.0,-12.3
COc1ccc(-c2cc(NC(C)=O)c3ncc(-c4ccc(OC)c(OC)c4)n3c2)c(OC)c1,1.2,/,/,-14.2,6.0,/,/,/
CCOC(=O)/C(=N\Nc1ccccc1Cl)N1CCN(c2ccccc2OC)CC1,0.0,-5.4,i,29.3*,-0.3,i,1.2,-2.0
CCn1nccc1NC(=O)c1csc([C@@H]2C[C@H](O)[C@@H](CO)O2)n1,-2.6,/,/,-1.4,1.4,/,/,/
COc1ccc(NC(=O)CCCn2c(=S)[nH]c3ccccc3c2=O)cc1,1.7,-1.6,i,1.5,-1.9,i,/,/
N#Cc1ccncc1S(=O)c1ccc(Cl)cc1 (centres undefined),0.4,-3.0,i,24.1,1.5,i,/,/
Nc1ccccc1C#CC(=O)c1ccccc1,3.8,-5.0,i,54.0*,-1.4,i,25.9*,52.1*
Cc1nnc2n(-c3ccccc3)c(=O)c3c4c(sc3n12)COC(C)(C)C4,-1.9,-1.0,i,3.8,0.3,i,/,/
Cc1occc1-c1nnc(SCC(=O)c2ccccc2)n1CC1CCCO1 (centres undefined),0.3,-0.6,i,-1.6,-2.4,i,/,/
O=C(O)/C=C/C(=O)Nc1ccc(Oc2ccccc2)cc1,-3.8,-2.5,i,7.0,-1.4,i,/,/
CCC1=C(c2cc(OC)c(OC)c(OC)c2)C2(CCCC2)C(=O)O1,-1.8,-3.8,i,7.1,0.1,i,/,/
CCCC(=O)NC(NC(=S)Nc1ccc(N=Nc2ccccc2)cc1)C(Cl)(Cl)Cl (centres undefined),6.8,-5.3,i,29.3*,-2.7,i,-1.4,16.1
O=C(Nc1ccc(C(=O)N2CCOCC2)cc1)C1CC1,1.4,/,/,10.8,0.4,/,/,/
Cc1cnc(NC(=O)c2cccs2)s1,7.9,-4.9,i,-11.6,-0.4,i,/,/
CCN(c1ccccc1)S(=O)(=O)c1ccc(OC)c(NC(=O)CNC)c1,-7.6,-0.7,i,1.1,-0.1,i,/,/
COC[C@@H]1CCCN1[C@H]1CS(=O)(=O)N[C@@H]1COCc1ccccc1,0.4,/,/,/,/,/,/,/
Cc1ccc(NC(=O)c2cc(N3C(=O)C=CC3=O)ccc2Cl)cc1C,0.8,-6.0,i,56.9*,-1.6,i,8.2,11.5
CCOC(=O)c1sc(NC(=O)c2ccc(S(=O)(=O)N3CCCCCC3)cc2)nc1-c1ccccc1,-6.9,-3.3,i,32.4*,-0.9,i,-5.6,0.4
COC(=O)c1c(NC(C)=O)sc(C)c1C,0.0,-2.2,i,13.6,-1.9,i,/,/
CC(C)C[C@H]1COc2cc(N3CCC[C@@H]3CO)ccc2S(=O)(=O)N1,-2.4,/,/,/,/,/,/,/
CCOC(=O)c1sc(N2N=C(C)/C(=C\c3ccc(OCC(=O)OC)cc3)C2=O)nc1C,1.8,-3.9,i,31.1*,-1.8,i,5.2,14.2
SMILES,HTR2A ag,beta cell repl,TMEM16A act,MC4R antag cAMP,MC4R ag barr,TMEM16A inh,U2OS cAMP counter,MC4R antag conf
CCOC(=O)/C=C/C(=O)Nc1ccc(Oc2ccccc2)cc1,-6.9,-6.8,i,45.7*,-0.6,i,28.4*,53.1*
CCCc1cc(=O)oc2c3c(c4c(c12)OC(C)(C)C=C4)OC(C)C(C)C3O (centres undefined),2.8,-5.9,i,29.6*,0.3,i,-1.9,1.5
CC1(C(=O)NCC2CC2)CCN1C(=O)C1(c2ccc(Cl)cc2)CC1 (centres undefined),1.9,/,/,7.0,1.7,/,/,/
N#C/C(=C/c1ccc(N2CCCCC2)o1)C(=O)Nc1ccc2ccccc2c1,-5.5,/,i,29.3*,-3.4,/,-2.7,13.0
O=[N+]([O-])c1cc(-c2nc(-c3ccncc3)no2)ccc1Cl,6.9,-5.7,i,39.4*,-1.1,i,18.4*,47.3*
COc1ccc2c(C#CCCO)c(-c3ccc(S(C)(=O)=O)cc3)sc2c1,5.2,-1.0,i,36.5*,7.6,/,-5.2,5.4
O=C1CN(C(=O)Cn2ncc(Cl)c(Cl)c2=O)c2ccccc2N1,0.6,/,i,44.5*,2.1,/,20.1*,30.3*
CC(C)(C)n1ncc2c(=O)n(CC(=O)NCCc3ccccc3)cnc21,-1.8,-2.0,i,3.7,0.5,i,/,/
C=C(C(=O)c1ccccc1)C(C)CC(=O)c1ccccc1 (centres undefined),9.5,-6.2,i,32.7*,-1.4,i,23.2*,50.1*
O=C(Cn1cc(C(F)(F)F)ccc1=O)NC(c1ccccc1)c1ccccc1,2.1,3.2,i,36.1*,-0.8,i,4.4,8.6
C=CCN(C(=O)c1csnn1)C(C(=O)NCc1ccc(F)cc1)c1ccccc1F (centres undefined),12.5,-3.4,i,10.6,1.8,i,/,/
COc1cc(/C=C(\C#N)c2nc3ccccc3[nH]2)cc(OC)c1O,-1.2,/,i,-1.2,1.1,i,/,/
CCC(C)(C)NC(=O)CN(Cc1ccc2c(c1)OCO2)C(=O)CCC(=O)Nc1cc(C)ccn1,-4.6,-1.3,i,29.6*,1.5,i,-2.1,-4.8
CCOC(=O)c1sc(NC(=O)c2ccc(S(=O)(=O)N3CCCCC3)cc2)nc1-c1ccccc1,1.3,-1.9,i,-2.1,-0.6,i,/,/
COc1ccc(N2CCN(c3cc(C(=O)Nc4cc(OC)c(OC)c(OC)c4)ncn3)CC2)cc1OC,1.9,/,/,7.1,0.8,/,/,/
